Measurements reported in ChEMBL document CHEMBL4330127, “Discovery of Novel Pyruvate Dehydrogenase Kinase 4 Inhibitors for Potential Oral Treatment of Metabolic Diseases” (J Med Chem, 2019).
Activity calls are given as the source filed them. The rule behind the calls is not given here.

How the values were obtained:
Cytochrome P450 2D6 = Cytochrome P450 2D6 (Homo sapiens, UniProt P10635); assay: Inhibition of CYP2D6 in human liver microsomes assessed as reduction in dextromethorphan O-demethylation by tandem mass spectrometry analysis; type: ADME
Chain of Cytochrome P450 2D6 (P10635 whole entry): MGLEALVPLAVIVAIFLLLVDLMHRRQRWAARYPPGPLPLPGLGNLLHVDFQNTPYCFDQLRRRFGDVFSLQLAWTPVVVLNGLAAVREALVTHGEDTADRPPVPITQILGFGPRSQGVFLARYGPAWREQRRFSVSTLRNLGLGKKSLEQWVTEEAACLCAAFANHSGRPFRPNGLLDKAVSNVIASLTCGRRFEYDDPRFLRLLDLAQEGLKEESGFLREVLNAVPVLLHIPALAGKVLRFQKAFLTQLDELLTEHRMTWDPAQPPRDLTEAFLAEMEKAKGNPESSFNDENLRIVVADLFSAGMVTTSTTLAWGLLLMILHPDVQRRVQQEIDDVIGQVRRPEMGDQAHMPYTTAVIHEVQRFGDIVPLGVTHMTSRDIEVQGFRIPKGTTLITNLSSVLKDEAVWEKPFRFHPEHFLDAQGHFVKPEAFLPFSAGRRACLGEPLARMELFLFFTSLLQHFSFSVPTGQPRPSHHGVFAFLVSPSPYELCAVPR
Summary of the method: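 Pooled human liver microsomes incubated with compound at 0–50 μM final; CYP probe activities (phenacetin O-deethylation for 1A2, tolbutamide 4-hydroxylation for 2C9, omeprazole hydroxylation for 2C19, dextromethorphan O-demethylation for 2D6) run as a cocktail incubation and quantified by tandem MS; duplicates; IC50 derived.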

[1] = molecular target: UDP-glucuronosyltransferase 1A1 (Homo sapiens, UniProt P22309); assay: Inhibition of UGT1A1 in human liver microsomes assessed as reduction in SN-38 glucuronidation by tandem mass spectrometry analysis; type: ADME
Chain of UDP-glucuronosyltransferase 1A1 (P22309 whole entry): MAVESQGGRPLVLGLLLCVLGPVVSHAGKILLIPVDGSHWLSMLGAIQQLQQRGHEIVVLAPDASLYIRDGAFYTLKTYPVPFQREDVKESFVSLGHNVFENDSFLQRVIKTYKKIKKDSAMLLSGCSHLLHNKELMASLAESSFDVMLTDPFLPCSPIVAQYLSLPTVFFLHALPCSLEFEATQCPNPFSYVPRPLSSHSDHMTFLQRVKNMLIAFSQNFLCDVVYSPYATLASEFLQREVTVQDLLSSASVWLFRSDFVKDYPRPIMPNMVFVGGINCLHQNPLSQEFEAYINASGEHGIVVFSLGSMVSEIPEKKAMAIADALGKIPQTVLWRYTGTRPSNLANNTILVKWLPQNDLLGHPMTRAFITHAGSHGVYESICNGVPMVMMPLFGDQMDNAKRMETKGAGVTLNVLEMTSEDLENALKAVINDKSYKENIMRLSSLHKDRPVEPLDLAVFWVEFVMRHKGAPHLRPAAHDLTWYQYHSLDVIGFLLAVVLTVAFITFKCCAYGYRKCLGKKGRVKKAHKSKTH
Summary of the method: (§1)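 Pooled human liver microsomes; test compound at final 0–50 μM in a cocktail incubation with probe substrates: midazolam 1′-hydroxylation (CYP3A), SN-38 glucuronidation (UGT1A1), trifluoperazine N-glucuronidation (UGT1A4), mycophenolic acid glucuronidation (UGT1A9), naloxone 3-glucuronidation (UGT2B7). Metabolites measured by tandem MS; IC50 determined; duplicate.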

[2] = molecular target: UDP-glucuronosyltransferase 1A4 (Homo sapiens, UniProt P22310); assay: Inhibition of UGT1A4 in human liver microsomes assessed as reduction in trifluoperazine N-glucuronidation by tandem mass spectrometry analysis; type: ADME; summary of the method: as §1
Chain of UDP-glucuronosyltransferase 1A4 (P22310 whole entry): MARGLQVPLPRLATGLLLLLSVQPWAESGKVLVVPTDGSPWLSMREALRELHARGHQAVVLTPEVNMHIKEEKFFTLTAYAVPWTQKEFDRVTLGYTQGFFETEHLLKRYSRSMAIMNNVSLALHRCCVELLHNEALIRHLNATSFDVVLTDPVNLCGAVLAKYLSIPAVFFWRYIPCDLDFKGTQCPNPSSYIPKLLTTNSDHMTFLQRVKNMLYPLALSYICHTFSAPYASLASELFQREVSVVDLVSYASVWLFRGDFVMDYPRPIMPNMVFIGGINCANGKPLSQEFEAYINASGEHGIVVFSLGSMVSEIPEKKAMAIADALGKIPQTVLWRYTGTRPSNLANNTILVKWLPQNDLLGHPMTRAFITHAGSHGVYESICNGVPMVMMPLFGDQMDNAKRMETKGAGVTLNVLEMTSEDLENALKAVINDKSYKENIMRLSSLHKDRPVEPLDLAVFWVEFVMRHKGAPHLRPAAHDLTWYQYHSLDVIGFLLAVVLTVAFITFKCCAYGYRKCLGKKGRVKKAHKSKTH

[3] = molecular target: UDP-glucuronosyltransferase 1A9 (Homo sapiens, UniProt O60656); assay: Inhibition of UGT1A9 in human liver microsomes assessed as reduction in mycophenolic acid glucuronidation by tandem mass spectrometry analysis; type: ADME; summary of the method: as §1
Chain of UDP-glucuronosyltransferase 1A9 (O60656 whole entry): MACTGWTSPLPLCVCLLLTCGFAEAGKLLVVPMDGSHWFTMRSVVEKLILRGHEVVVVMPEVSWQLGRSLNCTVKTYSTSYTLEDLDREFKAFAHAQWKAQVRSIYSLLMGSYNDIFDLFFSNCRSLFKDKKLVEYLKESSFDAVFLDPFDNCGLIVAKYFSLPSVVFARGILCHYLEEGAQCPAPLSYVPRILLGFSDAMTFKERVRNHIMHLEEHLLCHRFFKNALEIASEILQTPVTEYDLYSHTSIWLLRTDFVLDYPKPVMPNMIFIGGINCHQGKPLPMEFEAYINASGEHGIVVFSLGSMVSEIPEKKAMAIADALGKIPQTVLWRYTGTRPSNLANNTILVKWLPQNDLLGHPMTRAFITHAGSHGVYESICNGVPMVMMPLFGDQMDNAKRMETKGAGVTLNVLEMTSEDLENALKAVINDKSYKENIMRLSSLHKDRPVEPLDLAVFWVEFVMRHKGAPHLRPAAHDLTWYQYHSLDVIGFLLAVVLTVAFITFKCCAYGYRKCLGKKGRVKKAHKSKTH

[4] = Half life in rat at 5 mg/kg, iv; type: ADME, organism-based; conditions: in vivo
[5] = Cmax in rat at 10 mg/kg, po; type: ADME, organism-based; design: dose 10 mg/kg, route oral; conditions: in vivo
Summary of the method: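 Male rats given a single dose, 5 mg/kg intravenously or 10 mg/kg orally. Plasma PK parameters were reported as mean ± SD: AUCt, AUC∞, Cmax, Tmax, T1/2, CL, Vss and oral bioavailability F.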

Mast cell [6] = assay: Inhibition of degranulation in IgE-labeled bone marrow-derived mast cells (unknown origin) assessed as reduction in beta-hexosaminidase release by measuring absorbance at 10 uM preincubated for 1 hr followed by HSA stimulation and measured after 15 mins (reference value: 0.26 +/- 0.025); type: functional
Mast cell [7] = assay: Inhibition of degranulation in IgE-labeled bone marrow-derived mast cells (unknown origin) assessed as reduction in beta-hexosaminidase release by measuring absorbance at 20 uM preincubated for 1 hr followed by HSA stimulation and measured after 15 mins (reference value: 0.26 +/- 0.025); type: functional
[8] = molecular target: Cellular tumor antigen p53 (Homo sapiens) (UniProt P04637); assay: Induction of p53 phosphorylation at Ser-15 residue in human HCT116 cells after 24 hrs by Western blot analysis; type: cell-based
Chain of Cellular tumor antigen p53 (Homo sapiens) (P04637 whole entry, looked up): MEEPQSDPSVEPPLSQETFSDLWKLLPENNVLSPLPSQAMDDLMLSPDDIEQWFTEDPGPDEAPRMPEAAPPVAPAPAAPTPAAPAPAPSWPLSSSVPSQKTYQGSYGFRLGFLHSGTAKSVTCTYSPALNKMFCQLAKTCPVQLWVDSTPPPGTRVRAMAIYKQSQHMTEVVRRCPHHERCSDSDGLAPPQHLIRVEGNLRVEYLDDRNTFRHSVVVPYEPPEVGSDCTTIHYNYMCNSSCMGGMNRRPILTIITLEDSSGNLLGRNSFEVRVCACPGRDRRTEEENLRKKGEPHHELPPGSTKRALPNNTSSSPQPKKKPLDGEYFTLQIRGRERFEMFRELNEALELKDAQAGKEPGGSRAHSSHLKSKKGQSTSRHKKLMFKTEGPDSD
Summary of the method: (§2)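 HCT116 and RKO cells given a range of compound doses for 24 h; lysates probed by Western blot for apoptosis-related proteins (p53, BAX, BCLxL).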

HCT-116 [9] = assay: Induction of apoptosis in human HCT116 cells assessed as increase in Bax expression at 10 to 50 uM after 24 hrs by Western blot analysis; type: functional, cell-based; summary of the method: as §2
RKO [10] = assay: Induction of apoptosis in human RKO cells assessed as decrease in Bcl-XL expression at 10 to 50 uM after 24 hrs by Western blot analysis; type: functional, cell-based; summary of the method: as §2
RKO [11] = assay: Induction of apoptosis in human RKO cells assessed as increase in cleaved-PARP expression at 10 to 50 uM after 24 hrs by Western blot analysis; type: functional, cell-based; summary of the method: as §2
HCT-116 [12] = assay: Induction of apoptosis in human HCT116 cells assessed as increase in cleaved caspase-3 expression at 10 to 50 uM after 24 hrs by Western blot analysis; type: functional, cell-based; summary of the method: as §2
RKO [13] = assay: Induction of apoptosis in human RKO cells assessed as increase in cleaved caspase-3 expression at 10 to 50 uM after 24 hrs by Western blot analysis; type: functional, cell-based; summary of the method: as §2
HCT-116 [14] = assay: Induction of apoptosis in human HCT116 cells after 24 hrs by Annexin V/propidium iodide staining based flow cytometry; type: functional, cell-based
HCT-116 [15] = assay: Induction of apoptosis in human HCT116 cells assessed as late apoptotic cells at 10 uM after 24 hrs by Annexin V/propidium iodide staining based flow cytometry (reference value: 8.36%); type: functional
HCT-116 [16] = assay: Induction of apoptosis in human HCT116 cells assessed as late apoptotic cells at 50 uM after 24 hrs by Annexin V/propidium iodide staining based flow cytometry (reference value: 8.36%); type: functional
HCT-116 [17] = assay: Induction of apoptosis in human HCT116 cells assessed as necrotic cells at 25 uM after 24 hrs in presence of oxaliplatin by Annexin V/propidium iodide staining based flow cytometry (reference value: 21.2%); type: functional
HCT-116 [18] = assay: Cell cycle arrest in human HCT116 cells assessed as accumulation at G1/G0 phase at 25 uM after 24 hrs propidium iodide staining based flow cytometry (reference value: 42%); type: functional
Summary of the method: (§3)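 HCT116 and RKO cells were treated with compound alone or with oxaliplatin for 24 h before harvest. Cells were stained with propidium iodide, and DNA content was analysed by flow cytometry. Cell-cycle phase populations, including sub-G1, are given as percentages.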

HCT-116 [19] = assay: Cell cycle arrest in human HCT116 cells assessed as accumulation at sub-G1 phase at 50 uM after 24 hrs propidium iodide staining based flow cytometry (reference value: 17.8%); type: functional; summary of the method: as §3
HCT-116 [20] = assay: Cell cycle arrest in human HCT116 cells assessed as accumulation at sub-G1 phase at 25 uM after 24 hrs in presence of oxaliplatin propidium iodide staining based flow cytometry (reference value: 25.1%); type: functional; summary of the method: as §3
HCT-116 [21] = assay: Cell cycle arrest in human HCT116 cells assessed as accumulation at S phase at 25 uM after 24 hrs in presence of oxaliplatin propidium iodide staining based flow cytometry (reference value: 5.4%); type: functional; summary of the method: as §3
HCT-116 [22] = assay: Cell cycle arrest in human HCT116 cells assessed as accumulation at G2/M phase at 25 uM after 24 hrs in presence of oxaliplatin propidium iodide staining based flow cytometry (reference value: 28.2%); type: functional; summary of the method: as §3
RKO [23] = assay: Induction of apoptosis in human RKO cells assessed as early apoptotic cells at 10 uM after 24 hrs by Annexin V/propidium iodide staining based flow cytometry (reference value: 9.62%); type: functional
RKO [24] = assay: Induction of apoptosis in human RKO cells assessed as late apoptotic cells at 10 uM after 24 hrs by Annexin V/propidium iodide staining based flow cytometry (reference value: 7.42%); type: functional
RKO [25] = assay: Induction of apoptosis in human RKO cells assessed as early apoptotic cells at 50 uM after 24 hrs by Annexin V/propidium iodide staining based flow cytometry (reference value: 9.62%); type: functional
RKO [26] = assay: Induction of apoptosis in human RKO cells assessed as necrotic cells at 50 uM after 24 hrs by Annexin V/propidium iodide staining based flow cytometry (reference value: 0.56%); type: functional
RKO [27] = assay: Induction of apoptosis in human RKO cells assessed as late apoptotic cells at 25 uM after 24 hrs in presence of oxaliplatin by Annexin V/propidium iodide staining based flow cytometry (reference value: 7.02%); type: functional
RKO [28] = assay: Cell cycle arrest in human RKO cells assessed as accumulation at sub-G1 phase at 10 uM after 24 hrs propidium iodide staining based flow cytometry (reference value: 17.6%); type: functional
RKO [29] = assay: Cell cycle arrest in human RKO cells assessed as accumulation at sub-G1 phase at 25 uM after 24 hrs propidium iodide staining based flow cytometry (reference value: 17.6%); type: functional

Compound: Cl.O=C1c2ccccc2C(=O)c2c1cccc2-c1cnn(C2CCNCC2)c1
- IC50 (Cytochrome P450 2D6): > 50 µM
- IC50 [1]: > 50 µM
- IC50 [2]: > 50 µM
- IC50 [3]: > 50 µM
- half-life [4]: 7.06 h
- Cmax [5]: 0.565 µg/mL
- OD (Mast cell [6]): 0.2
- OD (Mast cell [7]): 0.126
- Activity [8]: Dose-dependent effect
- Activity (HCT-116 [9]): Active
- Activity (RKO [10]): Active
- Activity (RKO [11]): Active
- Activity (HCT-116 [12]): Active
- Activity (RKO [13]): Active
- Activity (HCT-116 [14]): Dose-dependent effect
- Activity (HCT-116 [15]): 7.1%
- Activity (HCT-116 [16]): 54.5%
- Activity (HCT-116 [17]): 25.9%
- Activity (HCT-116 [18]): 19%
- Activity (HCT-116 [19]): 78.2%
- Activity (HCT-116 [20]): 36%
- Activity (HCT-116 [21]): 12.7%
- Activity (HCT-116 [22]): 33.5%
- Activity (RKO [23]): 5.2%
- Activity (RKO [24]): 11.2%
- Activity (RKO [25]): 41.4%
- Activity (RKO [26]): 0.006%
- Activity (RKO [27]): 33.8%
- Activity (RKO [28]): 21.4%
- Activity (RKO [29]): 58.7%
